Reference: ChEMBL document CHEMBL3414521, “Discovery of the 2-phenyl-4,5,6,7-Tetrahydro-1H-indole as a novel anti-hepatitis C virus targeting scaffold” (Eur J Med Chem, 2015)
The source made the active and inactive calls. The calls are words filed in the database; no cut-off is given here.

What was measured:
Hepatitis C virus [1] = experiment: Antiviral activity against HCV genotype 2a infected in HuH7.5-FGR-JC1_Rluc2A cells at 50 uM by […] luciferase reporter gene assay; format: functional, Hepacivirus hominis; details: for inhibition: Hepacivirus hominis
Hepatitis C virus [2] = experiment: Antiviral activity against HCV genotype 1b infected in HuH7/Rep-Feo1b cells at 50 uM by firefly luciferase reporter gene assay; format: functional; details: for inhibition: Hepacivirus hominis; for inhibition at 50 µM: Huh-7
In short: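 Replicon reporter cells (gt 1b in Huh7/Rep-Feo1b, firefly luciferase; gt 2a in Huh7.5-FGR-JC1-Rluc2A, Renilla luciferase) kept in DMEM with 10% FCS and 0.5 mg/mL G418, 37 °C, 5% CO2. About 1×10^4 cells per well were treated at 50 μM for 48 h in 1.0% DMSO. Luciferase signal was read relative to DMSO-treated cells as % inhibition.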

[3] = Cytotoxicity against human Huh7.5 cells after 48 hrs by MTS assay; format: cell-based; details: huh-7, 48 h
In short: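 Parental Huh7.5 cells grown in DMEM with 10% FCS without G418, 37 °C, 5% CO2; treated at 6–8 doses for 48 h. Viability by MTS bioreduction to formazan; CC50 as concentration halving MTS conversion relative to DMSO controls, mean ± SD of three independent experiments.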

[4] = Selectivity index, ratio of CC50 for human Huh7.5 cells to EC50 for HCV genotype 2a infected in HuH7.5-FGR-JC1_Rluc2A cells; parameters: species or system Huh-7
Hepatitis C virus [5] = experiment: Antiviral activity against HCV genotype 2a infected in HuH7.5-FGR-JC1_Rluc2A cells by […]; format: functional, Hepacivirus hominis
[6] = system: Hepatitis C virus (isolate Con1); experiment: Inhibition of HCV Con1 genotype 1b C-terminal His-tagged NS3 helicase lacking N-terminal protease using fluorescent DNA as substrate at 500 uM
In short: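 Molecular beacon unwinding assay: 12.5 nM NS3h, 5 nM fluorescent DNA substrate, 1 mM ATP, 25 mM MOPS pH 6.5, 1.25 mM MgCl2, 5% DMSO, 5 µg/ml BSA, 0.01% Tween20, 0.05 mM DTT; compounds up to 500 μM.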

[7] = Inhibition of HCV Con1 genotype 1b C-terminal His-tagged NS3 helicase lacking N-terminal protease using ATP/RNA as substrate after 15 mins by malachite green-based assy; parameters: species or system Hepatitis C virus (isolate Con1)
In short: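 NS3h (con1 gt 1b, C-terminal His-tag, protease-deleted) at 4 nM with 1 μM polyU RNA (nucleotide), 25 mM MOPS pH 6.5, 1.25 mM MgCl2, 1 mM ATP, 33 µg/ml BSA, 0.07% Tween 20, 0.3 mM DTT, 10% DMSO; started with ATP, 15 min, 37 °C. Phosphate by malachite green, A630. Two-fold series 0.5 mM–0.78 µM, duplicate; variable-slope fit, mean ± SD.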

Hepatitis C virus [8] = experiment: Antiviral activity against HCV genotype 1b infected in HuH7/Rep-Feo1b cells by firefly luciferase reporter gene assay; format: functional, cell-based, Hepacivirus hominis; details: Huh-7
In short: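 Huh7 cells carrying autonomously replicating gt 1b replicon with firefly luciferase reporter; ~1×10^4 cells/well treated 48 h, 1.0% DMSO final. Primary screen at 50 μM; actives titrated over 8–12 quarter-log dilutions. Luciferase signal relative to DMSO-treated controls; EC50 from dose-response curves, mean ± SD of three independent experiments.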

[9] = Selectivity index, ratio of CC50 for human Huh7.5 cells to EC50 for HCV genotype 1b infected in HuH7/Rep-Feo1b cells; parameters: species or system Huh-7
Hepacivirus hominis = experiment: Inhibition of recombinant HCV hexa histidine-tagged NS5B Cdelta21 RNA dependent RNA polymerase expressed in Escherichia coli at 50 uM after 60 mins by liquid scintillation counting analysis

| SMILES | inhibition at 50 µM (Hepatitis C virus [1]) | inhibition (Hepatitis C virus [2]) | CC50 [3] | Ratio CC50/EC50 [4] | EC50 (Hepatitis C virus [5]) | inhibition [6] | IC50 [7] | EC50 (Hepatitis C virus [8]) | inhibition at 50 µM (Hepatitis C virus [2]) | Ratio CC50/EC50 [9] | inhibition (Hepacivirus hominis) | inhibition (Hepatitis C virus [1]) |
| --- | --- | --- | --- | --- | --- | --- | --- | --- | --- | --- | --- | --- |
| C[C@@]12CC3C(=O)N4[C@H](C[C@@]5(C)C(=O)CCCC[C@@H]45)C(=O)N3[C@@H]1CCCCC2=O (mixture of isomers) | 28% | inactive | > 200 µM | – | – | – | – | – | – | – | – | – |
| Cc1ccc2[nH]c(=O)c(CN(Cc3ccccc3)C(=O)c3ccc(NC(=N)N)cc3)cc2c1 | 44% | inactive | > 200 µM | – | – | – | – | – | – | – | – | – |
| Br.CC(=O)N[C@]12CCN(Cc3ccccc3)C[C@H]1[C@H](c1ccccc1)NC2 (racemic) | 73% | inactive | > 200 µM | >41 | 4.9 µM | – | – | – | – | – | – | – |
| O=[N+]([O-])c1ccc(-c2cc3c(n2Cc2ccccc2)CCCC3)cc1 | 98% | – | > 200 µM | 27 | 7.3 µM | inactive | > 1000 µM | 15 µM | 75% | 13 | inactive | – |
| COC(=O)c1cc(C(=O)O)cc(-c2cc3c(n2Cc2ccccc2)CCCC3)c1 | 96% | – | 45.6 µM | >5 | 9.9 µM | – | – | 35.8 µM | 81% | >1 | – | – |
| C[C@@]12C[C@@H]3C(=O)Nc4ccccc4C(=O)N3[C@@H]1CCCCC2=O (racemic) | – | inactive | > 200 µM | – | – | – | – | – | – | – | – | inactive |
| Cc1nn(Cc2ccccc2)c(C)c1CC(=O)O | 14% | inactive | > 200 µM | – | – | – | – | – | – | – | – | – |
| Oc1ccccc1-c1cc2c(n1Cc1ccccc1)CCCC2 | 99% | – | 48.9 µM | 8 | 6.5 µM | – | – | 9.2 µM | 96% | 5 | – | – |
| Cc1nn(Cc2ccccc2)c(C)c1C(=O)O | – | – | > 200 µM | – | – | – | – | – | 19% | – | – | inactive |
| Cc1nc2c(c(C)nn2-c2ccccc2)c(C)c1CCC(=O)O | 78% | inactive | > 200 µM | >17 | 11.7 µM | – | – | – | – | – | – | – |
| CCOC(=O)C(C)n1c(-c2ccccc2)cc2c1CCCC2 (racemic) | 95% | – | 84.3 µM | 6 | 13.7 µM | – | – | 13.2 µM | 74% | 6 | – | – |
| c1ccc(Cn2c(-c3cccnc3)cc3c2CCCC3)cc1 | 99% | – | < 25 µM | – | – | – | – | – | 92% | – | – | – |
| Cc1cccc(N2CC(c3nc4ccccc4[nH]3)CC2=O)c1 (stereo unspecified) | 77% | – | > 200 µM | >12 | 17.3 µM | – | – | – | 21% | – | – | – |
| CC(=O)c1cn(CC(=O)O)c2ccccc12 | 55% | inactive | > 200 µM | – | – | – | – | – | – | – | – | – |
| CC(C)(C)OC(=O)N1CC(=O)[C@]2(C)CCN(Cc3ccccc3)[C@@H]2C1 (relative stereo) | 98% | – | 115 µM | >19 | 6 µM | – | – | 24.3 µM | 73% | 5 | – | – |
| COc1ccc(CN2CC(C)n3c(nc4cccnc43)C2=O)c(OC)c1 (racemic) | 48% | – | > 200 µM | – | – | – | – | – | 45% | – | – | – |
| CCOC(=O)[C@@H](C)N1C(=O)C(=O)c2ccccc21 | 85% | – | > 200 µM | >27 | 7.3 µM | – | – | – | 19% | – | – | – |
| Nc1ccc(-c2cc3c(n2Cc2ccccc2)CCCC3)cc1 | 88% | – | 110 µM | 13 | 8.7 µM | inactive | 417 µM | 12.4 µM | 66% | 9 | inactive | – |
| O=C(O)c1cc(-c2ccncc2)nc2ccccc12 | 49% | inactive | > 200 µM | – | – | – | – | – | – | – | – | – |
| O=C1CC(c2nc3ccccc3[nH]2)CN1C1CCCCC1 (stereo unspecified) | 72% | – | > 200 µM | >13 | 15.6 µM | – | – | – | 19% | – | – | – |

| SMILES | inhibition at 50 µM (Hepatitis C virus [1]) | inhibition (Hepatitis C virus [2]) | CC50 [3] | Ratio CC50/EC50 [4] | EC50 (Hepatitis C virus [5]) | inhibition [6] | IC50 [7] | EC50 (Hepatitis C virus [8]) | inhibition at 50 µM (Hepatitis C virus [2]) | Ratio CC50/EC50 [9] | inhibition (Hepacivirus hominis) | inhibition (Hepatitis C virus [1]) |
| --- | --- | --- | --- | --- | --- | --- | --- | --- | --- | --- | --- | --- |
| CC1CN(C(=O)c2ccccc2)c2ccccc2NC1=O (stereo unspecified) | 77% | – | > 200 µM | >14 | 14.1 µM | – | – | – | 21% | – | – | – |
| CC(C(N)=O)n1c(-c2ccccc2)cc2c1CCCC2 (stereo unspecified) | 83% | – | 156 µM | >10 | 15.4 µM | – | – | – | 50% | – | – | – |
| O=C(O)C1CCCN(S(=O)(=O)c2ccccc2)C1 (racemic) | 62% | inactive | > 200 µM | >7 | 28.1 µM | – | – | – | – | – | – | – |
| O=C(O)CCn1c(-c2ccccc2)cc2ccccc21 | 54% | – | – | – | – | – | – | – | 26% | – | – | – |
| CCn1cc(C(=O)Nc2ccccc2C(N)=O)c(=O)c2cc(OC)ccc21 | 65% | – | 85.6 µM | 4 | 20.6 µM | – | – | – | 17% | – | – | – |
| Cc1ccc2[nH]c(=O)c(CN(CCc3ccccc3)C(=O)c3ccc(OCCN(C)C)cc3)cc2c1 | 61% | – | > 200 µM | >8 | 24.8 µM | – | – | – | 45% | – | – | – |
| Br.CC(=O)[C@]12CCN(Cc3ccccc3)C[C@H]1[C@H](c1ccccc1)NC2 (racemic) | 76% | inactive | > 200 µM | >11 | 17.4 µM | – | – | – | – | – | – | – |
| O=C(O)c1nn(Cc2ccccc2)c2ccccc12 | 46% | inactive | > 200 µM | – | – | – | – | – | – | – | – | – |
| Cc1ccc2[nH]c(=O)c(CN(Cc3ccc(F)cc3)C(=O)c3ccc(NC(=N)N)cc3)cc2c1 | 29% | – | > 200 µM | – | – | – | – | – | 54% | – | – | – |
| Cc1ccc(CN(Cc2cc3cc(C)ccc3[nH]c2=O)C(=O)c2ccc(CN3CCN(C)CC3)cc2)cc1 | 99% | – | < 25 µM | – | – | – | – | – | 92% | – | – | – |
| CC(=O)N[C@@]12CCN(C(=O)OC(C)(C)C)C[C@@H]1CN(C(=O)OC(C)(C)C)C2 (racemic) | 43% | inactive | > 200 µM | – | – | – | – | – | – | – | – | – |
| COc1ccc(NS(=O)(=O)c2ccc(CN3C(=O)c4ccccc4C3=O)cc2)cc1 | 60% | – | > 200 µM | >9 | 22.5 µM | – | – | – | 39% | – | – | – |
| NC(=O)Cn1c(-c2ccccc2)cc2c1CCCC2 | 48% | – | > 200 µM | – | – | – | – | – | 37% | – | – | – |
| CCn1cc(-c2ccccc2)c(C(N)=O)c1C | 66% | – | > 200 µM | >8 | 23.6 µM | – | – | – | 49% | – | – | – |
| O=C(O)C1CC(=O)N(CCc2c[nH]c3ccccc23)C1 (stereo unspecified) | 51% | – | > 200 µM | >4 | 48.5 µM | – | – | – | 22% | – | – | – |
| COc1cccc(C(=O)Nc2cc(C)nc3ccc(C)cc23)c1 | 99% | – | < 25 µM | – | – | – | – | – | 88% | – | – | – |
| O=C1CC(c2nc3ccccc3[nH]2)CN1Cc1ccccc1 (stereo unspecified) | 67% | inactive | > 200 µM | >9 | 21.1 µM | – | – | – | – | – | – | – |
| CCn1cc(-c2ccccc2)c(C(=O)O)c1C | 36% | inactive | > 200 µM | – | – | – | – | – | – | – | – | – |
| CC1(CO)CCN2CCCCC21 (racemic) | 25% | – | > 200 µM | – | – | – | – | – | 50% | – | – | – |
| C=CCn1c(-c2ccccc2)cc2c1CCCC2 | 69% | – | 119 µM | 4 | 32.1 µM | – | – | – | 35% | – | – | – |
